These results are taken from ChEMBL document CHEMBL1817564, “Recognition of HIV TAR RNA by triazole linked neomycin dimers” (Bioorg Med Chem Lett, 2011).

The source made the active and inactive calls. The calls are words filed in the database; no cut-off is given here. Bounds are passed on as bounds.

Assay [1] has as its system Nucleic Acid. Put plainly: Binding affinity to HIV1 TAR RNA assessed as melting temperature at HIV1 TAR RNA to compound ratio of 1 at pH 6.8 by UV thermal denaturation assay. In kind it is nucleic-acid assay. The following applies: Human immunodeficiency virus 1. An outline of the steps: (§1)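 UV melting of HIV-1 TAR RNA (1 µM/strand) with ligand at 1 µM (ratio 1) in 100 mM KCl, 10 mM SC, 0.5 mM EDTA, pH 6.8. Tm taken from first-derivative plots of absorbance versus temperature; ΔTm is relative to RNA alone.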

Assay [2] deals with Nucleic Acid. As to the kind of experiment: Binding affinity to HIV1 TAR RNA assessed as change in melting temperature at HIV1 TAR RNA to compound ratio of 1 at pH 6.8 by UV thermal denaturation assay. The following applies: Human immunodeficiency virus 1. In kind it is nucleic-acid assay. The procedure, abridged:
as §1

The subject of assay [3] is Nucleic Acid. As to the kind of experiment: Binding affinity to HIV1 TAR RNA at […] up to 3 by CD Spectroscopy. In kind it is nucleic-acid assay. The following applies: Human immunodeficiency virus 1. An outline of the steps: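 CD titration of HIV TAR RNA with incremental additions of neomycin dimer, covering drug/duplex ratio (rdd) 0 to 3. Read-out is molar ellipticity.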

For assay [4], the system named is Nucleic Acid. Put plainly: Inhibition of HIV1 TAR RNA. In kind it is nucleic-acid assay, Human immunodeficiency virus 1.
The subject of assay [5] is Nucleic Acid. As to the kind of experiment: Binding affinity to HIV1 TAR RNA assessed as melting temperature at compound to TAR RNA ratio of 2 at pH 6.8 by UV thermal denaturation assay. The format is nucleic-acid assay. The following applies: Human immunodeficiency virus 1. An outline of the steps: (§2)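 TAR RNA UV thermal denaturation in 100 mM KCl, 10 mM SC, 0.5 mM EDTA, pH 6.8, with dimer:RNA at 2:1. Tm taken from first-derivative plots.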

The subject of assay [6] is Nucleic Acid. Put plainly: Binding affinity to HIV1 TAR RNA assessed as melting temperature at compound to TAR RNA ratio of 4 at pH 6.8 by UV thermal denaturation assay. The following applies: Human immunodeficiency virus 1. In kind it is nucleic-acid assay.
Assay [7] concerns Nucleic Acid. As to the kind of experiment: Binding affinity to HIV1 TAR RNA assessed as change in melting temperature at compound to TAR RNA ratio of 2 at pH 6.8 by UV thermal denaturation assay. In kind it is nucleic-acid assay. The following applies: Human immunodeficiency virus 1. The procedure, abridged:
as §2

The subject of assay [8] is Nucleic Acid. As to the kind of experiment: Binding affinity to HIV1 TAR RNA assessed as change in melting temperature at compound to TAR RNA ratio of 4 at pH 6.8 by UV thermal denaturation assay. The format is nucleic-acid assay. The following applies: Human immunodeficiency virus 1.

For the compound `NC[C@@H]1O[C@H](O[C@H]2[C@@H](O)[C@H](O[C@@H]3[C@@H](O)[C@H](N)C[C@H](N)[C@H]3O[C@H]3O[C@H](CN)[C@@H](O)[C@H](O)[C@H]3N)O[C@@H]2Cn2cc(COCc3cn(C[C@H]4O[C@@H](O[C@@H]5[C@@H](O)[C@H](N)C[C@H](N)[C@H]5O[C@H]5O[C@H](CN)[C@@H](O)[C@H](O)[C@H]5N)[C@H](O)[C@@H]4O[C@H]4O[C@@H](CN)[C@@H](O)[C@H](O)[C@H]4N)nn3)nn2)[C@H](N)[C@@H](O)[C@@H]1O`, in the assay on Nucleic Acid [1], the Tm is 79.1 °C. In the assay on Nucleic Acid [2], the ΔTm was found to be 10.2 °C. Moreover, the outcome in the assay with Nucleic Acid [3] was Active.
For `NC[C@@H]1O[C@H](O[C@H]2[C@@H](O)[C@H](O[C@@H]3[C@@H](O)[C@H](N)C[C@H](N)[C@H]3O[C@H]3O[C@H](CN)[C@@H](O)[C@H](O)[C@H]3N)O[C@@H]2Cn2cc(COCCCCCCCCCCCCOCc3cn(C[C@H]4O[C@@H](O[C@@H]5[C@@H](O)[C@H](N)C[C@H](N)[C@H]5O[C@H]5O[C@H](CN)[C@@H](O)[C@H](O)[C@H]5N)[C@H](O)[C@@H]4O[C@H]4O[C@@H](CN)[C@@H](O)[C@H](O)[C@H]4N)nn3)nn2)[C@H](N)[C@@H](O)[C@@H]1O`, the Tm in the assay with Nucleic Acid [1] stood at 72.1 °C. Also, the ΔTm with Nucleic Acid [2] was found to be 3.3 °C.
Consider `NC[C@@H]1O[C@H](O[C@H]2[C@@H](O)[C@H](O[C@@H]3[C@@H](O)[C@H](N)C[C@H](N)[C@H]3O[C@H]3O[C@H](CN)[C@@H](O)[C@H](O)[C@H]3N)O[C@@H]2CO)[C@H](N)[C@@H](O)[C@@H]1O` [FRAMYCETIN], for which, in the assay with Nucleic Acid [4], half-maximal inhibition (IC50) required 417 nM and the Kd was < 1000 nM. Also, the Tm in the assay on Nucleic Acid [1] is 69.1 °C. For the same compound, the ΔTm with Nucleic Acid [2] was found to be 0.2 °C.
As for `NC[C@@H]1O[C@H](O[C@H]2[C@@H](O)[C@H](O[C@@H]3[C@@H](O)[C@H](N)C[C@H](N)[C@H]3O[C@H]3O[C@H](CN)[C@@H](O)[C@H](O)[C@H]3N)O[C@@H]2Cn2cc(CCCCCCc3cn(C[C@H]4O[C@@H](O[C@@H]5[C@@H](O)[C@H](N)C[C@H](N)[C@H]5O[C@H]5O[C@H](CN)[C@@H](O)[C@H](O)[C@H]5N)[C@H](O)[C@@H]4O[C@H]4O[C@@H](CN)[C@@H](O)[C@H](O)[C@H]4N)nn3)nn2)[C@H](N)[C@@H](O)[C@@H]1O`, the Tm with Nucleic Acid [1] came out at 74.9 °C. For the same compound, the ΔTm in the assay with Nucleic Acid [2] was determined as 6.1 °C.
As to `NC[C@@H]1O[C@H](O[C@H]2[C@@H](O)[C@H](O[C@@H]3[C@@H](O)[C@H](N)C[C@H](N)[C@H]3O[C@H]3O[C@H](CN)[C@@H](O)[C@H](O)[C@H]3N)O[C@@H]2Cn2cc(Cc3ccc(Cc4cn(C[C@H]5O[C@@H](O[C@@H]6[C@@H](O)[C@H](N)C[C@H](N)[C@H]6O[C@H]6O[C@H](CN)[C@@H](O)[C@H](O)[C@H]6N)[C@H](O)[C@@H]5O[C@H]5O[C@@H](CN)[C@@H](O)[C@H](O)[C@H]5N)nn4)cc3)nn2)[C@H](N)[C@@H](O)[C@@H]1O`, in the assay on Nucleic Acid [1], the Tm stood at 78.5 °C. Moreover, the ΔTm in the assay with Nucleic Acid [2] worked out at 9.6 °C.
For `NC[C@@H]1O[C@H](O[C@H]2[C@@H](O)[C@H](O[C@@H]3[C@@H](O)[C@H](N)C[C@H](N)[C@H]3O[C@H]3O[C@H](CN)[C@@H](O)[C@H](O)[C@H]3N)O[C@@H]2Cn2cc(CCCCc3cn(C[C@H]4O[C@@H](O[C@@H]5[C@@H](O)[C@H](N)C[C@H](N)[C@H]5O[C@H]5O[C@H](CN)[C@@H](O)[C@H](O)[C@H]5N)[C@H](O)[C@@H]4O[C@H]4O[C@@H](CN)[C@@H](O)[C@H](O)[C@H]4N)nn3)nn2)[C@H](N)[C@@H](O)[C@@H]1O`, the melting temperature (Tm) in the assay on Nucleic Acid [1] came to 77.1 °C. The ΔTm in the assay on Nucleic Acid [2] turned out to be 8.2 °C.
As for `NC[C@@H]1O[C@H](O[C@H]2[C@@H](O)[C@H](O[C@@H]3[C@@H](O)[C@H](N)C[C@H](N)[C@H]3O[C@H]3O[C@H](CN)[C@@H](O)[C@H](O)[C@H]3N)O[C@@H]2Cn2cc(CCCc3cn(C[C@H]4O[C@@H](O[C@@H]5[C@@H](O)[C@H](N)C[C@H](N)[C@H]5O[C@H]5O[C@H](CN)[C@@H](O)[C@H](O)[C@H]5N)[C@H](O)[C@@H]4O[C@H]4O[C@@H](CN)[C@@H](O)[C@H](O)[C@H]4N)nn3)nn2)[C@H](N)[C@@H](O)[C@@H]1O`, the Tm was 78.2 °C in the assay with Nucleic Acid [1], 80.4 °C in the assay with Nucleic Acid [5] and 81.3 °C in the assay with Nucleic Acid [6]. Also, the results for the ΔTm in the assay on Nucleic Acid [2], in the assay with Nucleic Acid [7] and in the assay with Nucleic Acid [8] were 9.3 °C, 11.5 °C and 12.4 °C, respectively.
Turning to `C/C(CCc1cn(C[C@H]2O[C@@H](O[C@@H]3[C@@H](O)[C@H](N)C[C@H](N)[C@H]3O[C@H]3O[C@H](CN)[C@@H](O)[C@H](O)[C@H]3N)[C@H](O)[C@@H]2O[C@H]2O[C@@H](CN)[C@@H](O)[C@H](O)[C@H]2N)nn1)=C(/C)CCc1cn(C[C@H]2O[C@@H](O[C@@H]3[C@@H](O)[C@H](N)C[C@H](N)[C@H]3O[C@H]3O[C@H](CN)[C@@H](O)[C@H](O)[C@H]3N)[C@H](O)[C@@H]2O[C@H]2O[C@@H](CN)[C@@H](O)[C@H](O)[C@H]2N)nn1`, in the assay with Nucleic Acid [1], the Tm was 76.4 °C. For the same compound, the ΔTm in the assay on Nucleic Acid [2] stood at 7.6 °C.
The like results for `NC[C@@H]1O[C@H](O[C@H]2[C@@H](O)[C@H](O[C@@H]3[C@@H](O)[C@H](N)C[C@H](N)[C@H]3O[C@H]3O[C@H](CN)[C@@H](O)[C@H](O)[C@H]3N)O[C@@H]2Cn2cc(COCCCCCCCCOCc3cn(C[C@H]4O[C@@H](O[C@@H]5[C@@H](O)[C@H](N)C[C@H](N)[C@H]5O[C@H]5O[C@H](CN)[C@@H](O)[C@H](O)[C@H]5N)[C@H](O)[C@@H]4O[C@H]4O[C@@H](CN)[C@@H](O)[C@H](O)[C@H]4N)nn3)nn2)[C@H](N)[C@@H](O)[C@@H]1O` were, in that order, 74.3 °C and 5.4 °C.
For `NC[C@@H]1O[C@H](O[C@H]2[C@@H](O)[C@H](O[C@@H]3[C@@H](O)[C@H](N)C[C@H](N)[C@H]3O[C@H]3O[C@H](CN)[C@@H](O)[C@H](O)[C@H]3N)O[C@@H]2Cn2cc(Cc3cccc(Cc4cn(C[C@H]5O[C@@H](O[C@@H]6[C@@H](O)[C@H](N)C[C@H](N)[C@H]6O[C@H]6O[C@H](CN)[C@@H](O)[C@H](O)[C@H]6N)[C@H](O)[C@@H]5O[C@H]5O[C@@H](CN)[C@@H](O)[C@H](O)[C@H]5N)nn4)c3)nn2)[C@H](N)[C@@H](O)[C@@H]1O`, in that order: 78.2 °C and 9.3 °C.

One may read the Tm as the temperature at the midpoint of the melting transition. The term ΔTm denotes the change in melting temperature against a reference sample. For orientation: IC50 means the concentration that gives 50% inhibition. Low readings indicate greater potency, high ones weaker potency. Usually Kd stands for the constant that tells how readily two partners part at equilibrium. A lower Kd goes with a tighter complex.
